Tested on: U2OS
Assay: Multiplex assay against U2OS
Format: toxicity, cell-based
Conditions: human
Outline: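 Cells were classed with CellPathfinder machine-learning gating, first as Hoechst high-intensity objects or normal cells, then (normal cells) as healthy, pyknosed or fragmented nuclei, and finally (pyknosed cells) as mitotic or apoptotic. Staining of live cells at seeding used Hoechst33342, BioTracker Green Microtubule Cytoskeleton Dye, MitoTracker Red and Annexin V Alexa Fluor 680, with imaging on a CQ1 microscope at 37°C and 5% CO2 after compound addition. Tubulin, mitochondrial-mass and membrane-permeability phenotypes are per cents of healthy-nucleus cells.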

[1] = 12 h, 1 µM, compound concentration 1 uM, replicate 1
[2] = 12 h, 1 µM, compound concentration 1 uM, replicate 2
[3] = 12 h, 10 µM, compound concentration 10 uM, replicate 1
[4] = 12 h, 10 µM, compound concentration 10 uM, replicate 2
[5] = 24 h, 1 µM, compound concentration 1 uM, replicate 1
[6] = 24 h, 1 µM, compound concentration 1 uM, replicate 2
[7] = 24 h, 10 µM, compound concentration 10 uM, replicate 1
[8] = 24 h, 10 µM, compound concentration 10 uM, replicate 2
[9] = 48 h, 1 µM, compound concentration 1 uM, replicate 1
[10] = 48 h, 1 µM, compound concentration 1 uM, replicate 2
[11] = 48 h, 10 µM, compound concentration 10 uM, replicate 1
[12] = 48 h, 10 µM, compound concentration 10 uM, replicate 2

Cc1cc(C)cc(-c2cnc3cc(Cl)c(-c4cccc(O)c4)cc3c2OCCCN)c1
Population Apoptotic (%) [1]: 36% | Population Fragmented Nuclei (%) [1]: 11% | Population Healthy Nuclei (%) [1]: 75% | Population Hoechst High Intensity Objects (%) [1]: 6% | Population Membrane Permeable-Phenotype (%) [1]: 5% | Population Mitochondria Different-Phenotype (%) [1]: 76% | Population Mitotic Cells (%) [1]: 64% | Population Normal (%) [1]: 93% | Population Pyknosed Nuclei (%) [1]: 12% | Population Tubulin-Different-Phenotype (%) [1]: 88% | Total Cell Count [1]: 132 | Population Apoptotic (%) [2]: 44% | Population Healthy Nuclei (%) [2]: 72% | Population Hoechst High Intensity Objects (%) [2]: 10% | Population Membrane Permeable-Phenotype (%) [2]: 2% | Population Mitochondria Different-Phenotype (%) [2]: 82% | Population Mitotic Cells (%) [2]: 55% | Population Normal (%) [2]: 90% | Population Pyknosed Nuclei (%) [2]: 16% | Population Tubulin-Different-Phenotype (%) [2]: 56% | Total Cell Count [2]: 68 | Population Apoptotic (%) [3]: 90% | Population Fragmented Nuclei (%) [3]: 33% | Population Healthy Nuclei (%) [3]: 1% | Population Hoechst High Intensity Objects (%) [3]: 14% | Population Membrane Permeable-Phenotype (%) [3]: 50% | Population Mitochondria Different-Phenotype (%) [3]: 50% | Population Mitotic Cells (%) [3]: 9% | Population Normal (%) [3]: 85% | Population Pyknosed Nuclei (%) [3]: 64% | Population Tubulin-Different-Phenotype (%) [3]: 50% | Total Cell Count [3]: 207 | Population Apoptotic (%) [4]: 70% | Population Fragmented Nuclei (%) [4]: 16% | Population Healthy Nuclei (%) [4]: 32% | Population Hoechst High Intensity Objects (%) [4]: 8% | Population Membrane Permeable-Phenotype (%) [4]: 90% | Population Mitochondria Different-Phenotype (%) [4]: 95% | Population Mitotic Cells (%) [4]: 29% | Population Normal (%) [4]: 91% | Population Pyknosed Nuclei (%) [4]: 50% | Population Tubulin-Different-Phenotype (%) [4]: 100% | Total Cell Count [4]: 60 | Population Apoptotic (%) [5]: 35% | Population Fragmented Nuclei (%) [5]: 7% | Population Healthy Nuclei (%) [5]: 77% | Population Hoechst High Intensity Objects (%) [5]: 5% | Population Membrane Permeable-Phenotype (%) [5]: 6% | Population Mitochondria Different-Phenotype (%) [5]: 75% | Population Mitotic Cells (%) [5]: 64% | Population Normal (%) [5]: 94% | Population Pyknosed Nuclei (%) [5]: 14% | Population Tubulin-Different-Phenotype (%) [5]: 68% | Total Cell Count [5]: 131 | Population Apoptotic (%) [6]: 62% | Population Fragmented Nuclei (%) [6]: 11% | Population Healthy Nuclei (%) [6]: 75% | Population Hoechst High Intensity Objects (%) [6]: 3% | Population Membrane Permeable-Phenotype (%) [6]: 2% | Population Mitochondria Different-Phenotype (%) [6]: 78% | Population Mitotic Cells (%) [6]: 37% | Population Normal (%) [6]: 96% | Population Pyknosed Nuclei (%) [6]: 13% | Population Tubulin-Different-Phenotype (%) [6]: 28% | Total Cell Count [6]: 66 | Population Apoptotic (%) [7]: 86% | Population Fragmented Nuclei (%) [7]: 33% | Population Healthy Nuclei (%) [7]: 2% | Population Hoechst High Intensity Objects (%) [7]: 15% | Population Membrane Permeable-Phenotype (%) [7]: 66% | Population Mitochondria Different-Phenotype (%) [7]: 66% | Population Mitotic Cells (%) [7]: 13% | Population Normal (%) [7]: 84% | Population Pyknosed Nuclei (%) [7]: 63% | Population Tubulin-Different-Phenotype (%) [7]: 66% | Total Cell Count [7]: 200 | Population Apoptotic (%) [8]: 93% | Population Fragmented Nuclei (%) [8]: 24% | Population Healthy Nuclei (%) [8]: 3% | Population Hoechst High Intensity Objects (%) [8]: 7% | Population Membrane Permeable-Phenotype (%) [8]: 50% | Population Mitochondria Different-Phenotype (%) [8]: 50% | Population Mitotic Cells (%) [8]: 6% | Population Normal (%) [8]: 92% | Population Pyknosed Nuclei (%) [8]: 72% | Population Tubulin-Different-Phenotype (%) [8]: 50% | Total Cell Count [8]: 63 | Population Apoptotic (%) [9]: 48% | Population Fragmented Nuclei (%) [9]: 8% | Population Healthy Nuclei (%) [9]: 75% | Population Hoechst High Intensity Objects (%) [9]: 1% | Population Membrane Permeable-Phenotype (%) [9]: 3% | Population Mitochondria Different-Phenotype (%) [9]: 47% | Population Mitotic Cells (%) [9]: 51% | Population Normal (%) [9]: 98% | Population Pyknosed Nuclei (%) [9]: 15% | Population Tubulin-Different-Phenotype (%) [9]: 32% | Total Cell Count [9]: 127 | Population Apoptotic (%) [10]: 54% | Population Fragmented Nuclei (%) [10]: 11% | Population Healthy Nuclei (%) [10]: 73% | Population Hoechst High Intensity Objects (%) [10]: 5% | Population Membrane Permeable-Phenotype (%) [10]: 5% | Population Mitochondria Different-Phenotype (%) [10]: 41% | Population Mitotic Cells (%) [10]: 45% | Population Normal (%) [10]: 95% | Population Pyknosed Nuclei (%) [10]: 14% | Population Tubulin-Different-Phenotype (%) [10]: 16% | Total Cell Count [10]: 73 | Population Apoptotic (%) [11]: 83% | Population Fragmented Nuclei (%) [11]: 30% | Population Healthy Nuclei (%) [11]: 3% | Population Hoechst High Intensity Objects (%) [11]: 20% | Population Membrane Permeable-Phenotype (%) [11]: 75% | Population Mitochondria Different-Phenotype (%) [11]: 75% | Population Mitotic Cells (%) [11]: 16% | Population Normal (%) [11]: 79% | Population Pyknosed Nuclei (%) [11]: 65% | Population Tubulin-Different-Phenotype (%) [11]: 75% | Total Cell Count [11]: 270 | Population Apoptotic (%) [12]: 96% | Population Fragmented Nuclei (%) [12]: 33% | Population Healthy Nuclei (%) [12]: 12% | Population Hoechst High Intensity Objects (%) [12]: 17% | Population Membrane Permeable-Phenotype (%) [12]: 100% | Population Mitochondria Different-Phenotype (%) [12]: 100% | Population Mitotic Cells (%) [12]: 3% | Population Normal (%) [12]: 82% | Population Pyknosed Nuclei (%) [12]: 54% | Population Tubulin-Different-Phenotype (%) [12]: 100% | Total Cell Count [12]: 80

From ChEMBL document CHEMBL4689842, “EUbOPEN Chemogenomics Library wave 1” (2021)
